Source: PubChem (several laboratories)
MsrA inhibitor – bovine MsrA enzyme inhibitors, primary screen, biochemical, absorbance, HTS. Methionine sulfoxide reductase A (Bos taurus). purified bovine MsrA, absorbance read-out. inhibition, % at 15.5 µM. actives 0.75% (n = 360,000); in the data active = inhibition above about 4.5%;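 also: 0% = vehicle wells with enzyme and 100% = reference inhibitor wells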
ARFGAP1 inhibitor – inhibitors of rat ARFGAP1 GAP activity, primary screen, biochemical, fluorescence polarization, GDP tracer. Arfgap1-stimulated ARF1 GTP hydrolysis, GDP FP detection. ADP-ribosylation factor GTPase-activating protein 1 (Rattus norvegicus), Q62848. inhibition, % at 16.5 µM. AID 651572, 2012. actives 0.26% (n = 360,000);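 active = inhibition above a per-plate limit, mean inhibition of low control wells plus 3 SD, cut at about 25% in these data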;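 also: 0% = DMSO wells with enzyme and 100% = wells lacking Arfgap1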
Target sequence (Q62848 1-136 limits assumed): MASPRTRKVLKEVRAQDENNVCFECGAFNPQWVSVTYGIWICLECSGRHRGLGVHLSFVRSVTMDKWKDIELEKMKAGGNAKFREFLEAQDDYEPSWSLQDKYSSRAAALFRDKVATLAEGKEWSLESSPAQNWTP
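material = rat Arfgap1 catalytic domain, aa 1-136 | also added = human ARF1(Δ1-17)-GTP substrate | compound dosing = one concentration, 16.5 µM, DMSO 1.26% | times = GTP hydrolysis reaction 2 h at 25 °C | measured by = FP, GDP Alexa 633 tracer displaced from anti-GDP antibody, 620/688 nm | evaluation = percent inhibition of Arfgap1-stimulated GTP hydrolysis | replication = single well per compound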
ASAP1 inh – inhibitors of human ASAP1 ArfGAP activity, primary screen, biochemical, fluorescence polarization | inhibition, % at 16.5 µM | ASAP1-stimulated ARF1 GTP hydrolysis, GDP FP detection | AID 624377, 2012 | actives 0.19% (n = 360,000); in the data active = inhibition above about 25%;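 also: 0% = vehicle with enzyme and substrate and 100% = no enzyme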
HGIII-sPLA2 inh – human group III sPLA2 inhibitors, primary screen, biochemical, QFRET, BODIPY PC-A2 liposome substrate; Group 3 secretory phospholipase A2 (Homo sapiens), Q9NZ20; inhibition, % at 12.2 µM; actives 0.56% (n = 370,000); QFRET BODIPY PC-A2 liposome hydrolysis, fluorescence;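 active = inhibition above mean plus 3 SD of compounds lying within the high and low control bounds, cut at about 19% in these data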;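 also: 0% = median of test compound wells and 100% = no enzyme DMSO wells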
Target sequence (Q9NZ20 whole entry, looked up): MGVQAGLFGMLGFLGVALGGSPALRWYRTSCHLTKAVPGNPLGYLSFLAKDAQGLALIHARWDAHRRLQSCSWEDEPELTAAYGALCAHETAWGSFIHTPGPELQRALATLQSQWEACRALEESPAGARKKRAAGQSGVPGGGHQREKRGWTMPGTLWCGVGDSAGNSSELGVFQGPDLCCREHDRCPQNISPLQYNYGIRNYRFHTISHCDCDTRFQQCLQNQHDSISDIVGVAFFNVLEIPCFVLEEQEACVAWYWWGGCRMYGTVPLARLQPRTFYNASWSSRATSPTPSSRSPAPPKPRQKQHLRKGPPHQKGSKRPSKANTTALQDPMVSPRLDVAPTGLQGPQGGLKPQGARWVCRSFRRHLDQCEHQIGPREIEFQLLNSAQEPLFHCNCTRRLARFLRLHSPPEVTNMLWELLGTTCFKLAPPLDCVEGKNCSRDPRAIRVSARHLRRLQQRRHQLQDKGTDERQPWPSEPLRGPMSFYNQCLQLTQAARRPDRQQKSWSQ
Rev-erbA mod – modulators of Rev-erb alpha DNA binding, primary screen, biochemical, FITC-DNA, fluorescence polarization, uHTS; AID 1259318, 2017; Rev-erbα–FITC-DNA binding, 90 min; actives 0.79% (n = 370,000); activity, % at 10 µM;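 active = activity above about 14%, limit read from the data; passing the limit was not always enough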;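 also: 0% = DMSO wells with 35 nM protein and 100% = DMSO wells with 750 nM protein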
bovine MsrA act – bovine MsrA enzyme activators, primary screen, biochemical, absorbance, HTS; purified bovine MsrA, absorbance read-out; Methionine sulfoxide reductase A (Bos taurus); activation, % at 10.6 µM; actives 0.3% (n = 360,000); in the data active = activation above about 7.5%;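 also: 0% = vehicle and 100% = reference activator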
ASAP1 GAP conf – ASAP1 GAP activity inhibitors, confirmation, biochemical, fluorescence polarization, human, triplicate; actives 37% (n = 620); ASAP1-stimulated Arf1 GTPase, GDP fluorescence polarization; AID 624431, 2012; inhibition, % at 16.5 µM; shares compounds with ASAP1 inh;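 active = mean inhibition over triplicates exceeds the hit threshold derived for the earlier primary screening run, cut at about 25% in these data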
An asterisk follows results filed as active; . = not tested or not shown. Sampled rows, rich in hits. Any-hit rate of the full collection: about 2.7%.

SMILES | MsrA inhibitor | ARFGAP1 inhibitor | ASAP1 inh | HGIII-sPLA2 inh | Rev-erbA mod | bovine MsrA act | ASAP1 GAP conf
COCc1cn(CC(=O)c2sc(NC(=O)C(C)(C)C)nc2C)nn1 | 0.6 | 6.3 | -0.8 | -19.0 | -5.0 | -4.7 | .
CC(=C/c1ccccc1)/C=N/Nc1nc(N2CCCCC2)nc(N2CCCCC2)n1 | -0.8 | -7.5 | -21.0 | -2.0 | -3.3 | -6.3 | .
Cc1ccc(NC2=C(N3CCCCC3)C(=O)c3ccccc3C2=O)cc1 | 0.8 | 14.7 | 27.6* | 5.8 | 4.8 | -5.3 | 16.0
COc1cccc(-n2nnc3c(=O)n(Cc4ccc(Br)cc4)cnc32)c1 | -0.7 | -4.5 | 27.5* | -0.8 | 6.0 | -1.1 | 34.7*
COc1ccc(-n2c(Cc3cccs3)nnc2SCC(=O)Nc2cccc3ccccc23)cc1 | . | . | . | -28.4 | -1.0 | . | .
Clc1ccc(OCc2nn3c(-c4ccco4)nnc3s2)c(Cl)c1 | 0.1 | 5.1 | 25.5* | 6.7 | -11.3 | 5.0 | 37.0*
COC(=O)[C@H](C(C)C)N(CCc1cn(CC2CCCCC2)nn1)S(=O)(=O)c1ccccc1Br | . | . | . | -0.7 | 2.7 | . | .
c1ccc(-c2cc(-c3nnc4n3N=C(c3ccc5ccccc5c3)CS4)[nH]n2)cc1 | 3.2 | 11.4 | 25.2* | -5.8 | -5.0 | -0.1 | 11.5
COc1ccc(Cl)cc1NC(=O)c1nnn(CC(=O)Nc2ccc(OC)c(OC)c2)c1N | -0.5 | 0.5 | -7.0 | -0.8 | -0.1 | -3.1 | .
Nc1c(C(=O)NCc2ccc3c(c2)OCO3)c2nc3ccccc3nc2n1CCCN1CCOCC1 | 0.4 | 17.1 | 34.4* | -17.2 | 0.7 | 1.2 | 9.6
C#CCNC(=O)C[C@H]1C[C@@]2(C(=O)OC)C(=C[C@H](C(C)C)O[C@@H]2C2CC2)N(CCC2=CCCCC2)C1=O | . | . | . | -6.1 | -1.8 | . | .
COc1ccc(C(=O)Nc2cccc(-c3cc4ccccc4oc3=O)c2)cc1[N+](=O)[O-] | 1.5 | 23.5 | 26.8* | -12.3 | -0.1 | -6.7 | 72.3*
COCCn1cnc2c(c1=O)c1nc3ccccc3nc1n2/N=C/c1ccc(OC)c(OC)c1 | -0.6 | -12.5 | 32.9* | -2.1 | -2.0 | -1.6 | 37.5*
C[C@@H]1CCCN1c1cccc2c1S(=O)(=O)N(C1CC1)CCCO2 | . | . | . | 10.7 | -0.6 | . | .
CC(Oc1ccccc1)C(=O)N1CCC2(CC1)Oc1ccc(F)cc1C(=O)C21CC(c2cccnc2)=NO1 (centres undefined) | 0.7 | 15.3 | 25.8* | -8.4 | -0.1 | -1.7 | 4.7
CCCCN(Cc1ccco1)C(=O)Cn1ncc2c(=O)oc3ccc(C)cc3c21 | 0.7 | 15.2 | 29.9* | 10.5 | -5.1 | -1.6 | 33.0*
Cc1nnc(-c2cccc(Br)c2)c2cn(-c3cccc(Br)c3)nc12 | -0.6 | 13.6 | 27.5* | -9.0 | -3.8 | -1.2 | 20.4
COc1ccc(Cn2cc(COC(=O)Nc3ccc(F)cc3)nn2)cc1 | . | . | . | -8.0 | -1.8 | . | .
O=C(NC(=S)NCc1ccccc1)c1cccs1 | 4.1 | 7.6 | 9.6 | 1.8 | -3.9 | -4.4 | .
O=C(N/N=C/c1cccc(Br)c1)c1ccc(Cn2cc(Br)cn2)o1 | 0.9 | 1.2 | 13.7 | -4.3 | -6.0 | 3.1 | .
CC(CC(=O)Nc1ccc(Cl)c(S(=O)(=O)N2CCOCC2)c1)c1ccccc1 (centres undefined) | -0.9 | -2.8 | 2.9 | -8.9 | 0.6 | -3.6 | .
COc1ccc(NC(=O)Nc2cc(C)nn2-c2ccccc2)cc1 | . | . | . | 3.6 | 1.1 | . | .
Cc1ccc(-c2cc(C(=O)N/N=C/c3c(C)nn(-c4ccccc4)c3C)n[nH]2)s1 | 1.0 | 16.6 | 25.8* | -10.0 | 8.0 | -9.4 | 34.1*
CC(C)c1c(O)ccc2c1CC[C@H]1C(C)(C)CCC[C@]21C | -0.5 | 18.4 | 2.1 | -5.4 | 5.7 | -3.3 | .
COc1cc2c3c(c1)C(C)=CC(C)(C)N3C(=O)C2=O | 0.1 | -11.6 | 7.7 | 10.0 | 2.6 | -2.6 | .
SMILES | MsrA inhibitor | ARFGAP1 inhibitor | ASAP1 inh | HGIII-sPLA2 inh | Rev-erbA mod | bovine MsrA act | ASAP1 GAP conf
COc1ccc(N(C)S(=O)(=O)c2cccc(C(=O)NCc3ccc4c(c3)OCO4)c2)cc1 | 0.3 | 3.6 | 24.9* | -9.7 | 1.7 | -9.3 | 6.4
Cc1nn2c(N)c(C#N)cnc2c1-c1ccccc1 | 2.1 | -1.9 | -2.9 | 6.7 | 2.6 | -4.8 | .
O=C(NCCc1ccccc1)OCc1cn(Cc2cccc(Cl)c2)nn1 | . | . | . | -5.6 | 5.6 | . | .
COc1ccc(Br)cc1C(=O)Nc1cccc(-c2nnc(-c3ccco3)o2)c1 | 1.0 | 3.5 | 72.5* | -2.4 | 6.2 | -5.6 | 37.3*
CC(C)(C)c1ccc(NC(=O)C2=CC=CN3CCS(=O)(=O)N=C23)cc1 | 0.7 | 4.4 | 8.9 | 11.2 | -1.0 | -1.9 | .
COc1ccc(NC(=O)c2cc3c(-c4ccc(OC)c(OC)c4)nn(C)c3s2)cc1OC | 2.9 | 5.1 | 32.0* | -6.3 | 1.8 | -2.6 | 57.7*
Nc1ccc2nc(-c3ccc(Cl)cc3)[nH]c2c1 | 1.8 | 5.1 | 7.0 | 7.4 | -0.1 | -1.4 | .
CC1(C)SC(=S)N(/N=C/c2ccc(O)cc2)C1N(O)C(=O)Nc1ccc([N+](=O)[O-])cc1 (centres undefined) | 3.6 | 0.3 | 24.9* | -27.0 | -1.0 | -0.2 | 15.5
Cc1ccc(C(=O)N2CCCC2)cc1Br | 0.5 | 5.9 | 25.7* | 10.7 | 0.2 | -3.1 | -0.2
c1coc(-c2nnc3n2N=C(c2ccc4ccccc4c2)CS3)c1 | . | . | . | -12.4 | -20.2 | . | .
O=C1C(Nc2ccccc2)=C(N2CCCCC2)C(=O)c2ccccc21 | 0.8 | 10.0 | 29.9* | 3.2 | 7.3 | -2.9 | 16.8
Cc1ccccc1S(=O)(=O)Oc1ccc2ccc(O)cc2c1 | -0.2 | 5.8 | 26.7* | -106.4 | 1.0 | 0.0 | 17.0
CC(C)n1c(NCc2cc(Cl)ccc2O)nc2ccccc21 | 0.3 | 5.9 | 25.7* | -4.4 | 10.5 | -1.6 | 13.9
COC(=O)c1cc(NC(=O)c2ccc(Cn3cc(Cl)cn3)o2)cc(C(=O)OC)c1 | 0.6 | 0.3 | 40.3* | 4.1 | 6.4 | -4.1 | 28.1*
Cc1ccc(-c2cc(C(=O)N/N=C/c3c(C)nn(-c4ccccc4)c3C)[nH]n2)cc1 | 0.9 | 15.0 | 25.5* | -3.2 | -3.1 | -4.8 | 6.6
